Assays:
[1] = Toxicity in human HuH7 cells assessed as effect on GAPDH mRNA level; format: cell-based, Huh-7
In short: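 Run in parallel with replicon assay in Con1 replicon Huh-7 cells (0.5% DMSO, 37 °C); endogenous GAPDH mRNA quantified by TaqMan RT-PCR; highest concentration tested 10000 nM.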

[2] = system: Hepatitis C virus; test: Antiviral activity against HCV1b Con1 infected in human HuH7 cells assessed as inhibition of viral RNA replication by RT-PCR analysis; format: functional, organism-based, Hepacivirus hominis; details: isolate Con1, Huh-7
[3] = AUC (0 to 6 hrs) in Sprague-Dawley rat at 10 mg/kg, po; format: ADME, organism-based; set-up: time < 6 hr, dose 10 mg/kg, route oral; details: plasma
[4] = Ratio of EC50 for HCV1b Con1 to plasma concentration in Sprague-Dawley rat at 10 mg/kg, po after 6 hrs
[5] = system: Pregnane X receptor (Homo sapiens); test: Activation of PXR (unknown origin) at 10 uM by reporter gene assay
[6] = molecular target: Cytochrome P450 2D6 (Homo sapiens, UniProt P10635); test: Inhibition of CYP2D6 in human liver microsomes; format: ADME
[7] = molecular target: Cytochrome P450 3A4 (Homo sapiens, UniProt P08684); test: Inhibition of CYP3A4 in human liver microsomes; format: ADME
[8] = molecular target: Cytochrome P450 2C9 (Homo sapiens, UniProt P11712); test: Inhibition of CYP2C9 in human liver microsomes; format: ADME
Sequence of Cytochrome P450 2C9 (P11712 whole entry): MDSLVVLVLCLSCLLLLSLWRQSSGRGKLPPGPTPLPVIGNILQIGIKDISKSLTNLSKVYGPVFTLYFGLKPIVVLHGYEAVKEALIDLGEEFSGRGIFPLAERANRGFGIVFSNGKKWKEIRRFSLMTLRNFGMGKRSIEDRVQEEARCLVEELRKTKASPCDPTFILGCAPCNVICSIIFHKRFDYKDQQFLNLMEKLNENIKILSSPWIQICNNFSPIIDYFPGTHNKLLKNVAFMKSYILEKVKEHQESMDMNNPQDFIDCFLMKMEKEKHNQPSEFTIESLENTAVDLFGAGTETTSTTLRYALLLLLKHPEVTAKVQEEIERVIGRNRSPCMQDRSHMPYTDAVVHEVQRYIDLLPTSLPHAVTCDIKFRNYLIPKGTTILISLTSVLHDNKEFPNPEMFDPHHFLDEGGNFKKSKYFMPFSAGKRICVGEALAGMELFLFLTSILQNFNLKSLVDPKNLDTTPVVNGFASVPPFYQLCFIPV

Sequence of Cytochrome P450 2D6 (P10635 whole entry): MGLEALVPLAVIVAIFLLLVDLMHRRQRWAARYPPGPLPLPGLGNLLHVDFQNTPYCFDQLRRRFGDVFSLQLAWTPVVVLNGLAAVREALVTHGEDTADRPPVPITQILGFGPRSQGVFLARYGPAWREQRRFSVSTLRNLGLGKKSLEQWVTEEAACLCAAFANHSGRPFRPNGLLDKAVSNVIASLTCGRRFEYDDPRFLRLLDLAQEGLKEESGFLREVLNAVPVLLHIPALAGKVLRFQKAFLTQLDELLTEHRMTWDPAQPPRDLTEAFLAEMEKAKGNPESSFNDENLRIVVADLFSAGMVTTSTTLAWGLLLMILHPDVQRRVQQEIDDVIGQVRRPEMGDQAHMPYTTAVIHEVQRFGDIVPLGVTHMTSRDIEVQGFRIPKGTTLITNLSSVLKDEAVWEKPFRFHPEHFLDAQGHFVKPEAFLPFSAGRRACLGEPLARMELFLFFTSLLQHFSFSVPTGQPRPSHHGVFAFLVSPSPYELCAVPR
Sequence of Cytochrome P450 3A4 (P08684 whole entry): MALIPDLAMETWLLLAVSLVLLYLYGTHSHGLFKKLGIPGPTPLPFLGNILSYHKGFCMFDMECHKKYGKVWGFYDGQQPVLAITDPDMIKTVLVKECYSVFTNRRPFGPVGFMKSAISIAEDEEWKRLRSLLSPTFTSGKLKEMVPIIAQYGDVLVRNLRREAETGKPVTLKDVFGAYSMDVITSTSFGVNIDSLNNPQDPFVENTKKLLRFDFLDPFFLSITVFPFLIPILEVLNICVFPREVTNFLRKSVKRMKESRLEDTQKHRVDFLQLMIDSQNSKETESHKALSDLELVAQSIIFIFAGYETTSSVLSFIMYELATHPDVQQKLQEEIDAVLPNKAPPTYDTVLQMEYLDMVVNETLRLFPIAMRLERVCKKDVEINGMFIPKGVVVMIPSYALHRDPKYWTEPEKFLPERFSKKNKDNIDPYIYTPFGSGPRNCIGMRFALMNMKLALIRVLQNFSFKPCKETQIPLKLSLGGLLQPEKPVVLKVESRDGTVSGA

Structure (SMILES)	IC50 [1]	EC50 [2]	AUC(0-t) at 6 h [3]	Ratio [4]	Activity [5]	IC50 [6]	IC50 [7]	IC50 [8]
C[C@H](NS(=O)(=O)c1ccc(-c2c(C#N)c3cc(F)c(O)cc3n2C2CCC2)nc1)C(F)(F)F	> 10000 nM	410 nM						
Cc1cc2c(cc1F)c(C#N)c(-c1ccc(S(=O)(=O)N[C@@H](C)C(F)(F)F)cn1)n2-c1cccnn1	> 10000 nM	13 nM	3.26 µM·h	22				
CCc1cc2c(cc1F)c(C#N)c(-c1ccc(S(=O)(=O)N[C@@H](C)C(F)(F)F)cn1)n2-c1ccncc1	> 10000 nM	9 nM	6.38 µM·h	47				
Cc1cc2c(cc1F)c(C#N)c(-c1ccc(S(=O)(=O)N[C@@H](C)C(F)(F)F)cn1)n2-c1ccccn1	> 10000 nM	18 nM	4.52 µM·h	49				
C[C@H](NS(=O)(=O)c1ccc(-c2c(C#N)c3cc(F)c(Cl)cc3n2C2CCC2)nc1)C(F)(F)F	> 10000 nM	460 nM						
Cc1cc2c(cc1F)c(C#N)c(-c1ccc(S(=O)(=O)N[C@@H](C)C(F)(F)F)cn1)n2-c1cnccn1	> 10000 nM	9 nM	0.885 µM·h	9				
C[C@H](NS(=O)(=O)c1ccc(-c2c(C#N)c3c(F)cc(OC(F)F)cc3n2C2CCC2)nc1)C(F)(F)F	> 10000 nM	18 nM						
Cc1ccc2c(C#N)c(-c3ccc(S(=O)(=O)N[C@@H](C)C(F)(F)F)cn3)n(-c3ncccn3)c2c1	> 10000 nM	3 nM						
CCc1cc2c(cc1F)c(C#N)c(-c1ccc(S(=O)(=O)N[C@@H](C)C(F)(F)F)cn1)n2-c1nccs1	> 10000 nM	2 nM	2.75 µM·h	347				
Cc1cnc(-n2c(-c3ccc(S(=O)(=O)N[C@@H](C)C(F)(F)F)cn3)c(C#N)c3cc(F)c(C)cc32)nc1	> 10000 nM	32 nM						
C[C@H](NS(=O)(=O)c1ccc(-c2c(C#N)c3cc(F)c(C4CC4)cc3n2-c2ccc(F)cn2)nc1)C(F)(F)F	> 10000 nM	12 nM	1.7 µM·h	20				
C[C@H](NS(=O)(=O)c1ccc(-c2c(C#N)c3ccc(OC(F)F)cc3n2-c2ncccn2)nc1)C(F)(F)F	> 10000 nM	7 nM	20.1 µM·h					
CCc1cc2c(cc1F)c(C#N)c(-c1ccc(S(=O)(=O)N[C@@H](C)C(F)(F)F)cn1)n2-c1ccc(F)cn1	> 10000 nM	13 nM	1.79 µM·h	12				
CCc1cc2c(C#N)c(-c3ccc(S(=O)(=O)N[C@@H](C)C(F)(F)F)cn3)n(C3CCC3)c2cc1OC(F)F	> 10000 nM	1400 nM						
Cc1cc2c(cc1F)c(C#N)c(-c1ccc(S(=O)(=O)N[C@@H](C)C(F)(F)F)cn1)n2-c1cccnc1	> 10000 nM	11 nM	6.39 µM·h	65				
CC(O)c1cc2c(cc1F)c(C#N)c(-c1ccc(S(N)(=O)=O)cn1)n2-c1ncccn1 (stereo unspecified)		> 10000 nM						
CCc1cc2c(cc1F)c(C#N)c(-c1ccc(S(=O)(=O)N[C@@H](C)C(F)(F)F)cn1)n2-c1cnccn1	> 10000 nM	4 nM	0.345 µM·h	14				
CCc1cc2c(cc1F)c(C#N)c(-c1ccc(S(=O)(=O)N[C@@H](C)C(F)(F)F)cn1)n2-c1ccccn1	> 10000 nM	5 nM	3.85 µM·h	69	54%	> 10000 nM	> 10000 nM	> 10000 nM
C[C@H](NS(=O)(=O)c1ccc(-c2c(C#N)c3cc(F)c(OC(F)F)cc3n2-c2ncccn2)nc1)C(F)(F)F	> 10000 nM	16 nM	3.81 µM·h					
Cc1cc2c(cc1F)c(C#N)c(-c1ccc(S(=O)(=O)N[C@@H](C)C(F)(F)F)cn1)n2-c1ncccc1C	> 10000 nM	400 nM						

Structure (SMILES)	IC50 [1]	EC50 [2]	AUC(0-t) at 6 h [3]	Ratio [4]	Activity [5]	IC50 [6]	IC50 [7]	IC50 [8]
Cc1cc2c(cc1F)c(C#N)c(-c1ccc(S(=O)(=O)N[C@@H](C)C(F)(F)F)cn1)n2-c1ccc(F)cn1	> 10000 nM	8 nM	3.45 µM·h	42				
CCc1cc2c(cc1F)c(C#N)c(-c1ccc(S(=O)(=O)N[C@@H](C)C(F)(F)F)cn1)n2-c1ncc(C)cn1	> 10000 nM	23 nM	7.24 µM·h	44				
Cc1cc(F)c2c(C#N)c(-c3ccc(S(=O)(=O)N[C@@H](C)C(F)(F)F)cn3)n(C3CCC3)c2c1	> 10000 nM	153 nM						
Cc1cc2c(cc1F)c(C#N)c(-c1ccc(S(=O)(=O)N[C@@H](C)C(F)(F)F)cn1)n2-c1ccncc1	> 10000 nM	11 nM	2.6 µM·h	24				
C[C@H](NS(=O)(=O)c1ccc(-c2c(C#N)c3cc(O)c(OC(F)F)cc3n2C2CCC2)nc1)C(F)(F)F	> 10000 nM	63 nM						
COc1cc2c(cc1F)c(C#N)c(-c1ccc(S(=O)(=O)N[C@@H](C)C(F)(F)F)cn1)n2C1CCC1	> 10000 nM	74 nM						
C[C@H](NS(=O)(=O)c1ccc(-c2c(C#N)c3cc(F)c(C4CC4)cc3n2-c2ncccn2)nc1)C(F)(F)F	> 10000 nM	6 nM	2.04 µM·h	75				
Cc1cc2c(cc1F)c(C#N)c(-c1ccc(S(=O)(=O)N[C@@H](C)C(F)(F)F)cn1)n2-c1ncc(F)cn1	> 10000 nM	4 nM	4.08 µM·h	187	96%	> 10000 nM	> 10000 nM	> 10000 nM
CSc1cc2c(cc1F)c(C#N)c(-c1ccc(S(=O)(=O)N[C@@H](C)C(F)(F)F)cn1)n2C1CCC1	> 10000 nM	35 nM						
Cc1cc2c(cc1F)c(C#N)c(-c1ccc(S(=O)(=O)N[C@@H](C)C(F)(F)F)cn1)n2-c1nccs1	> 10000 nM	3 nM	1.76 µM·h	96				
C[C@H](NS(=O)(=O)c1ccc(-c2c(C#N)c3cc(F)c(C4CC4)cc3n2C2CCC2)nc1)C(F)(F)F	> 10000 nM	28 nM						
Cc1cc2c(cc1F)c(C#N)c(-c1ccc(S(=O)(=O)N[C@@H](C)C(F)(F)F)cn1)n2-c1ncccc1F	> 10000 nM	3 nM	8.54 µM·h	194	59%	> 10000 nM	> 10000 nM	> 10000 nM
Cc1cc2c(cc1F)c(C#N)c(-c1ccc(S(=O)(=O)N[C@@H](C)C(F)(F)F)cn1)n2-c1cncs1	> 10000 nM	7 nM	6.27 µM·h	38				
Cc1cc2c(C#N)c(-c3ccc(S(=O)(=O)N[C@@H](C)C(F)(F)F)cn3)n(C3CCC3)c2cc1OC(F)F	10000 nM	108 nM						
Cc1cc2c(cc1F)c(C#N)c(-c1ccc(S(=O)(=O)N[C@@H](C)C(F)(F)F)cn1)n2-c1cscn1	> 10000 nM	20 nM	10.3 µM·h	35				
Cc1cc2c(cc1F)c(C#N)c(-c1ccc(S(=O)(=O)N[C@@H](C)C(F)(F)F)cn1)n2-c1cccs1	> 10000 nM	2 nM	0.48 µM·h	29				
C[C@H](NS(=O)(=O)c1ccc(-c2c(C#N)c3cc(F)c(C4CC4)cc3n2-c2ccccn2)nc1)C(F)(F)F	> 10000 nM	16 nM						
CCc1cc2c(cc1F)c(C#N)c(-c1ccc(S(N)(=O)=O)cn1)n2-c1ncccn1		> 10000 nM						
Cc1ccc(-n2c(-c3ccc(S(=O)(=O)N[C@@H](C)C(F)(F)F)cn3)c(C#N)c3cc(F)c(C)cc32)nc1	> 10000 nM	25 nM						
CC(O)c1cc2c(cc1F)c(C#N)c(-c1ccc(S(=O)(=O)N[C@@H](C)C(F)(F)F)cn1)n2-c1ncccn1 (stereo partly specified)		68 nM						

— ChEMBL document CHEMBL3120098, “Structure-activity relationship (SAR) optimization of 6-(indol-2-yl)pyridine-3-sulfonamides: identification of potent, selective, and orally bioavailable small molecules targeting hepatitis C (HCV) NS4B” (J Med Chem, 2014)
